The source of these data is ChEMBL document CHEMBL4145530, “Design, synthesis and pharmacological evaluation of N-benzyl-piperidinyl-aryl-acylhydrazone derivatives as donepezil hybrids: Discovery of novel multi-target anti-alzheimer prototype drug candidates” (Eur J Med Chem, 2018).

Active and inactive are the calls of the source.

In data set [1] the test system is Mus musculus. Nature of the data set: Antinociceptive activity in formalin-induced Swiss mouse model of hyperalgesia assessed as time spent licking the injected paw in last phase at […], po pretreated for 1 hr followed by formalin injection and measured at 20 to 30 mins (reference value: 135.8 +/- 10.7 secs). It is filed as functional.
Data set [2] has as its target T1, Acetylcholinesterase (Electrophorus electricus, UniProt O42275). Put plainly: Non-competitive inhibition of electric eel AChE using acetylthiocholine iodide as substrate preincubated for 10 mins followed by substrate addition by Ellman's method. The procedure, abridged:
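Substrate-competition kinetics with E. electricus AChE by Ellman's method: 10 min enzyme–DTNB–compound preincubation in 0.1 M phosphate, pH 7.4, then acetylthiocholine; A412 was read every 12 s for 5 min at rt. Three independent data sets, each in triplicate, were averaged and fitted to a simple noncompetitive model. That model was compared with mixed linear inhibition by AICc probability ratio.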
(In general: In Ellman's method for cholinesterases, released thiocholine reacts with DTNB.)

Data set [3] is described as follows: Cytotoxicity against human HepG2 cells assessed as cell viability at 20 to 40 uM after 6 hrs by trypan blue exclusion assay relative to control. The class given is cell-based. To be noted: read-out: Activity.
Data set [4] is described as follows: Selectivity ratio of IC50 for equine serum BuChE to IC50 for electric eel AChE. The procedure, abridged:
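Ellman kinetic assay with Electrophorus electricus AChE (acetylthiocholine) and equine serum BuChE (butyrylthiocholine iodide), […]. Enzyme was preincubated 10 min with DTNB and compound in 0.1 M sodium phosphate, pH 7.4 (final DMSO <0.2%), before substrate was added. A412 was read every 12 s for 5 min at rt to give maximum velocity. IC50 is the geometric mean of 2–3 curves, each 6 concentrations in triplicate. Selectivity is IC50 BuChE/IC50 AChE.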

The test system of data set [5] is SH-SY5Y. Nature of the data set: Neuroprotection in human SH-SY5Y cells assessed as inhibition of amyloid beta (1 to 42) oligomer-induced neuronal death at 10 uM after 24 hrs by propidium iodide staining based fluorescence microscopic method. It is filed as functional, cell-based. The method, boiled down:
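After plating at 5×10^3 cells/well and growing 24 h, SH-SY5Y cells were co-exposed to compound and Aβ1-42 oligomers (10 µM) for 24 h at 37 °C. Cells were stained with propidium iodide in PBS for 10 min. Dead cells were counted by fluorescence microscopy in four fields of 50–100 cells and expressed as PI-positive/total × 100. Three independent experiments.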

Data set [6] concerns HepG2. Put plainly: cells. It is filed as ADME, cell-based. The note with it: Homo sapiens, HepG2, 6 h.
Data set [7] deals with T2, Prostaglandin G/H synthase 1 (Ovis aries) (UniProt P05979).
T2 sequence (whole entry): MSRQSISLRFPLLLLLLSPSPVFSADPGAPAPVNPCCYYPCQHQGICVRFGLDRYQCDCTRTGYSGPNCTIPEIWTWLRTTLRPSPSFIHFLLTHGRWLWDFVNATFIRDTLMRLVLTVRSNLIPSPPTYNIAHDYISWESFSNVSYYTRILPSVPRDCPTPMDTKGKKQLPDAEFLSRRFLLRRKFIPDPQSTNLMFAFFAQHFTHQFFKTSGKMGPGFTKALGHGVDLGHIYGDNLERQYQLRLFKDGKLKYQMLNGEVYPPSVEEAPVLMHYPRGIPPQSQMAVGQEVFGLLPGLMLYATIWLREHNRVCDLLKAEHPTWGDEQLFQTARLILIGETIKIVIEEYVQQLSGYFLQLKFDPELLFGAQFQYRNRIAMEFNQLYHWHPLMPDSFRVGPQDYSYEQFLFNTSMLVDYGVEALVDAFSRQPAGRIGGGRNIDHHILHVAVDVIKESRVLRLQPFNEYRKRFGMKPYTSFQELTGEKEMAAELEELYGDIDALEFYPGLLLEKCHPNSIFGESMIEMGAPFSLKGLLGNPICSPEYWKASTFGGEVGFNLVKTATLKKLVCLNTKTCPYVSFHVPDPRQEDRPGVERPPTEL
Put plainly: Inhibition of ovine COX1 at 10 uM using arachidonic acid as substrate preincubated for 120 mins followed by substrate addition measured for 5 secs by chemiluminescence assay relative to control. The procedure, abridged: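 COX-1 or COX-2 with heme was preincubated 120 min with compound (10 µM) in assay buffer. Arachidonic acid and a chemiluminescent substrate were then added at room temperature and peroxidative activity was read for 5 s; ibuprofen was the reference. Selectivity index was taken as the ratio of maximum COX-2 inhibition to COX-1 inhibition. Two independent experiments.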

The subject of data set [8] is Mus musculus. Put plainly: Toxicity in C57Bl/6 mouse model of amyloid beta (1 to 42) oligomer-induced neuroinflammation assessed as induction of neurodegeneration in CA1 region of contralateral hippocampus at 100 mg/kg, ip pretreated for 1.5 hrs followed by amyloid beta (1 to 42) oligomer addition and measured after 7 days by Fluoro-Jade C staining based fluorescence microscopic assay. It is filed as organism-based. The note with it: in vivo, 168 h. The method, boiled down: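 C57Bl/6 male mice were dosed i.p. at 100 mg/kg 1.5 h before stereotactic right intrahippocampal Aβ1-42 oligomer injection (400 pmol/0.5 µL), with PBS as control. After 7 days, hippocampal sections were stained with Fluoro-Jade C (0.0001%) after NaOH/ethanol and permanganate steps. Five CA1 images per hippocampus were imaged under fluorescence and pixel intensity quantified, n=10.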

Data set [9] relates to THP-1. Put plainly: Anti-inflammatory activity in human THP1 cells assessed as inhibition of LPS-induced TNFalpha production at 10 uM after 24 hrs by ELISA relative to control. To be noted: THP-1, 24 h. The class given is functional. The procedure, abridged:
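Human monocytic THP-1 cells (5×10^5 cells/mL) were given LPS 1 µg/mL with or without compound at 10 µM for 24 h. Cells were spun out at 500 × g and the medium kept at −80 °C. Secreted IL-1β and TNFα were measured with high-sensitivity ELISA. Three independent experiments.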
(In an ELISA, binding on a coated surface is turned into a signal by an enzyme label.)

For data set [10], the system named is Mus musculus. Nature of the data set: Antinociceptive activity in carrageenan-induced Swiss mouse model of mechanical hyperalgesia assessed as mechanical hyperalgesic index pretreated orally for 1 hr followed by carrageenan challenge by Von Frey filament assay. It is filed as functional. The method, boiled down: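 Swiss mice were placed in wire-screen acrylic boxes 60 min before testing. Vehicle, compound or indomethacin was given orally 1 h before intraplantar carrageenan. Mechanical threshold was found by the von Frey up-and-down method, with at least 6 trials at 10 s intervals, raising filament mass until paw withdrawal. Results are given as threshold in grams; n=8.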

The subject of data set [11] is Mus musculus. Put plainly: Antinociceptive activity in formalin-induced Swiss mouse model of hyperalgesia assessed as time spent licking the injected paw in early phase at 100 mM/kg, po pretreated for 1 hr followed by formalin injection and measured up to 5 mins (reference value: 74 +/- 7.7 secs). It is filed as functional.
The test system of data set [12] is HepG2. Nature of the data set: Genotoxicity in human HepG2 cells assessed as induction of DNA damage by measuring comet tail moment at 20 to 40 uM by alkaline comet assay. The note with it: hepg2, 40 µM. It is filed as toxicity, cell-based. The procedure, abridged: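 HepG2 cells were exposed 6 h to 20 or 40 µM, then trypsinised; viability was checked by trypan blue. Cells were embedded in low-melting agarose and lysed at 4 °C, pH 10, for 24 h. DNA was unwound 20 min in pH 13 buffer, then electrophoresed 25 V/300 mA for 25 min, neutralised and stained with SYBR Green. Tail moment was scored on 50 nuclei per slide in triplicate slides; 3 independent experiments. Doxorubicin and UV light served as positive controls.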

Data set [13] concerns the target Acetylcholinesterase (Electrophorus electricus) (UniProt O42275). Nature of the data set: (§1) Inhibition of electric eel AChE using acetylthiocholine iodide as substrate preincubated for 10 mins followed by substrate addition by Ellman's method.
For data set [14], the target named is T1, Acetylcholinesterase. The data set is described as §1.

Broadly, the Ki is a measure of affinity in units of concentration, obtained from inhibition or displacement. Read a low Ki as higher affinity. A word on the inhibition: it is the drop in the measured response relative to a control, in per cent. Usually IC50 stands for the concentration needed to halve the response being measured. Read a low IC50 as greater potency in that assay.

T1 sequence (O42275 whole entry): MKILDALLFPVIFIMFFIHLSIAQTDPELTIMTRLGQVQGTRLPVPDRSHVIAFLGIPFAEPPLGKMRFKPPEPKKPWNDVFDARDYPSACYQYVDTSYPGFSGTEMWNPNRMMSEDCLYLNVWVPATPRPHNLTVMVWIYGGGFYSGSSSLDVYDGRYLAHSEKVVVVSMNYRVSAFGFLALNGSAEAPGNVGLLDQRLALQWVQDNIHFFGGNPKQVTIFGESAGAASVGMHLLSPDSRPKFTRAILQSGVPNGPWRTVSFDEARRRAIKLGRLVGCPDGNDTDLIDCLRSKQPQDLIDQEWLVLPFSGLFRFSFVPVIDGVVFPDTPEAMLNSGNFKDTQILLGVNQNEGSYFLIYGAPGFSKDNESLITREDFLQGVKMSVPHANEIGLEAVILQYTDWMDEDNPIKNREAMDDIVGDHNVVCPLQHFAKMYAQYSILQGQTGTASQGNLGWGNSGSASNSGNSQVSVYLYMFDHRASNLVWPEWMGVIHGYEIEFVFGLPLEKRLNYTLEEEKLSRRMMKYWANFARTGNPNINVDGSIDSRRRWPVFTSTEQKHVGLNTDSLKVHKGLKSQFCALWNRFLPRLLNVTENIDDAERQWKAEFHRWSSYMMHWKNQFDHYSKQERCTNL
Chain of Acetylcholinesterase (Electrophorus electricus) (O42275 24-633 limits assumed): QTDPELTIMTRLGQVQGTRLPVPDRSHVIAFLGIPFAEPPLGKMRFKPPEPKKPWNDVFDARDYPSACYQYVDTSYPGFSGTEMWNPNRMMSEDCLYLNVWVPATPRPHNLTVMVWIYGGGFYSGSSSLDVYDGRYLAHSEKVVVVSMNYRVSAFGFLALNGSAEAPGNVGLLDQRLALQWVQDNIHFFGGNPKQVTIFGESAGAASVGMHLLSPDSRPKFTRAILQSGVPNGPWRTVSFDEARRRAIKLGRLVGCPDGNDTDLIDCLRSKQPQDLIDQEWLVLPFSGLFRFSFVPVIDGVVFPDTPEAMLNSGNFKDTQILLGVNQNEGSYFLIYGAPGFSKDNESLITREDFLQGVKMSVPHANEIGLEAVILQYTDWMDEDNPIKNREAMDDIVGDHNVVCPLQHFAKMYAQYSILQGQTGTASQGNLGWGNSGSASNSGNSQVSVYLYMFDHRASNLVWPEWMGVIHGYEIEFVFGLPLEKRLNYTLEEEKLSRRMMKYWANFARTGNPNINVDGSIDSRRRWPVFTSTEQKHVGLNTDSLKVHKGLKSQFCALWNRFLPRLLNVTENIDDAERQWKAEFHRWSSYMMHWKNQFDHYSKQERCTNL

For the compound `O=C(N/N=C/c1ccc(Cl)cc1)c1ccc(CN2CCCC(O)C2)cc1` (stereo not drawn), the Time is recorded as 62.88 s in data set [1] and 14 s in [11]. Also, affinity in data set [2] was put at a Ki of 7.76 µM. Further, the viability at 6 h, 40 µM in data set [3] is more than 90%. In addition, the Ratio IC50 in data set [4] turned out to be 1.9. In data set [5], the inhibition entry was “Active”. For the same compound, the IC50 is more than 80 µM in data set [6] and 25.4 µM in data set [14]. Besides, the inhibition in data set [7] is 51%; in data set [13] it was “Dose-dependent effect”. The Activity entry in data set [8] and in [12] was “Non-Toxic” throughout. The inhibition at 10 µM in [9] was found to be 98%. Further, the Activity_index in data set [10] stood at 168.3.
For `O=C(N/N=C/c1ccc(F)cc1)c1ccc(CN2CCCC(O)C2)cc1` (stereo not drawn), the results for the Time in data set [1] and in data set [11] were 24.17 s and 18.86 s, respectively. Moreover, the affinity in data set [2], expressed as Ki, was 13.4 µM. Besides, the viability at 6 h, 40 µM in data set [3] is more than 90%. In addition, the Ratio IC50 in data set [4] came out at 4.5. Also, the inhibition entry in [5] is “Active”. For the same compound, the IC50 in data set [6] was more than 80 µM; in data set [14] it was 8.65 µM. For the same compound, the results for the inhibition in data set [7] and in data set [13] were 64% and “Dose-dependent effect”, respectively. Moreover, the Activity result in data set [8] was “Toxic”; in data set [12] it was “Non-Toxic”. The inhibition at 10 µM in data set [9] is 69%. In data set [10], the Activity_index worked out at 178.9.
